We go through one compound from ChEMBL document CHEMBL5214983, “New Dual P-Glycoprotein (P-gp) and Human Carbonic Anhydrase XII (hCA XII) Inhibitors as Multidrug Resistance (MDR) Reversers in Cancer Cells” (J Med Chem, 2022).

Data set [1] addresses T1, ATP-dependent translocase ABCB1 (Homo sapiens, UniProt P08183). Put plainly: Inhibition of P-gp in doxorubicin-resistant human A549 cells overexpressing P-gp assessed as increase in doxorubicin retention 3 uM in presence of 5 uM doxorubicin measured after 24 hrs by spectrophotometric method. Format: cell-based. The conditions noted are these: a549, 24 h. An outline of the steps: (§1)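 Resistant cells (wild-type, P-gp KO or hCA XII KO; KO lines selected with 1 μg/mL puromycin) exposed to 5 μM doxorubicin alone or with test compound at 1 or 3 μM. Cells washed, trypsinized and extracted in ethanol/0.3 N HCl. Doxorubicin fluorescence read at ex 475/em 553 nm and converted to nmol/mg cell protein with a calibration curve. Mean ± SD, n = 3.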

Data set [2] concerns the target T1, ATP-dependent translocase ABCB1. The experiment in a line: Inhibition of P-gp in doxorubicin-resistant carbonic anhydrase knockout human A549 cells overexpressing P-gp assessed as Vmax at 1 uM in presence of 0 to 100 uM doxorubicin […]. It is filed as cell-based. The conditions noted are these: a549, 1 µM. An outline of the steps:
(§2)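 Cells incubated 20 min with 0–100 μM doxorubicin, alone or with compound at 1 or 3 μM. A parallel set was left a further 10 min at 37 °C, then intracellular drug measured. Doxorubicin extruded (nmol/min/mg protein) plotted against initial concentration and fitted to Michaelis–Menten to give Vmax and Km. Mean ± SD.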

Data set [3] shares this target. Put plainly: Inhibition of P-gp in doxorubicin-resistant human HT-29 cells overexpressing P-gp assessed as Vmax at 1 uM in presence of 0 to 100 uM doxorubicin […]. Format: cell-based. The conditions noted are these: ht-29, 1 µM. An outline of the steps: as §2
Data set [4] has the same target. Put plainly: Inhibition of P-gp in doxorubicin-resistant human HT-29 cells overexpressing P-gp assessed as increase in doxorubicin retention 3 uM in presence of 5 uM doxorubicin measured after 24 hrs by spectrophotometric method. The conditions noted are these: ht-29, 24 h. It is filed as cell-based. An outline of the steps: as §1
Data set [5] shares this target. Put plainly: Inhibition of P-gp in human A549 cells overexpressing P-gp assessed as Vmax at 1 uM in presence of 0 to 100 uM doxorubicin […]. Format: cell-based. The conditions noted are these: a549, 1 µM. An outline of the steps: as §2
Data set [6] shares this target. Put plainly: Inhibition of P-gp in human A549 cells overexpressing P-gp assessed as Vmax at 3 uM in presence of 0 to 100 uM doxorubicin […]. Format: cell-based. The conditions noted are these: a549, 3 µM. An outline of the steps:
as §2

Data set [7] shares this target. Put plainly: Inhibition of P-gp in doxorubicin-resistant human HT-29 cells overexpressing P-gp assessed as increase in doxorubicin retention 1 uM in presence of 5 uM doxorubicin measured after 24 hrs by spectrophotometric method. It is filed as cell-based. The conditions noted are these: ht-29, 24 h. An outline of the steps:
as §1

Data set [8] shares this target. Put plainly: Inhibition of P-gp in human HT-29 cells overexpressing P-gp assessed as Vmax at 1 uM in presence of 0 to 100 uM doxorubicin […]. It is filed as cell-based. The conditions noted are these: ht-29, 1 µM. An outline of the steps:
as §2

Data set [9] has the same target. The experiment in a line: Inhibition of P-gp in doxorubicin-resistant carbonic anhydrase knockout human A549 cells overexpressing P-gp assessed as Vmax at 3 uM in presence of 0 to 100 uM doxorubicin […]. It is filed as cell-based. The conditions noted are these: a549, 3 µM. An outline of the steps:
as §2

The target is the same in data set [10]. Put plainly: Inhibition of P-gp in doxorubicin-resistant carbonic anhydrase knockout human HT-29 cells overexpressing P-gp assessed as Vmax at 1 uM in presence of 0 to 100 uM doxorubicin […]. The conditions noted are these: ht-29, 1 µM. It is filed as cell-based. An outline of the steps: as §2
For data set [11] the target is unchanged. Put plainly: Inhibition of P-gp in doxorubicin-resistant carbonic anhydrase knockout human HT-29 cells overexpressing P-gp assessed as Vmax at 3 uM in presence of 0 to 100 uM doxorubicin […]. The conditions noted are these: ht-29, 3 µM. It is filed as cell-based. An outline of the steps: as §2
A short description of data set [12]: Stability in human plasma assessed as half-life measured by LC-MS/MS analysis. Format: ADME, cell-free. An outline of the steps: (§3)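 Analyte at 1 μM in PBS or in pooled human plasma, incubated at 37 °C for 0, 30, 60 and 120 min, in triplicate. Internal standard verapamil added, mixture centrifuged, supernatant dried and redissolved. Analyte quantified by LC-MS/MS. Half-life taken from the slope of ln(concentration) versus time. Ketoprofen ethyl ester served as plasma activity reference.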

A short description of data set [13]: Stability in PBS measured by LC-MS/MS analysis. It is filed as physicochemical. The conditions noted are these: buffer. An outline of the steps: as §3
Data set [14] concerns the target T1, ATP-dependent translocase ABCB1. The experiment in a line: Inhibition of P-gp in doxorubicin-resistant human A549 cells overexpressing P-gp assessed as Vmax at 3 uM in presence of 0 to 100 uM doxorubicin […]. It is filed as cell-based. The conditions noted are these: a549, 3 µM. An outline of the steps: as §2
Data set [15] has the same target. Put plainly: Inhibition of P-gp in doxorubicin-resistant human A549 cells overexpressing P-gp assessed as Vmax at 1 uM in presence of 0 to 100 uM doxorubicin […]. The conditions noted are these: a549, 1 µM. It is filed as cell-based. An outline of the steps: as §2
Data set [16] has the same target. The experiment in a line: Inhibition of P-gp in human HT-29 cells overexpressing P-gp assessed as Vmax at 3 uM in presence of 0 to 100 uM doxorubicin […]. It is filed as cell-based. The conditions noted are these: ht-29, 3 µM. An outline of the steps: as §2
Data set [17] shares this target. Put plainly: Inhibition of P-gp in doxorubicin-resistant human HT-29 cells overexpressing P-gp assessed as Vmax at 3 uM in presence of 0 to 100 uM doxorubicin […]. The conditions noted are these: ht-29, 3 µM. It is filed as cell-based. An outline of the steps: as §2
Data set [18] has the same target. Put plainly: Inhibition of P-gp in doxorubicin-resistant human A549 cells overexpressing P-gp assessed as increase in doxorubicin retention 1 uM in presence of 5 uM doxorubicin measured after 24 hrs by spectrophotometric method. The conditions noted are these: a549, 24 h. It is filed as cell-based. An outline of the steps: as §1

Broadly, the Vmax is the rate approached at saturating substrate.

T1 sequence (P08183 whole entry): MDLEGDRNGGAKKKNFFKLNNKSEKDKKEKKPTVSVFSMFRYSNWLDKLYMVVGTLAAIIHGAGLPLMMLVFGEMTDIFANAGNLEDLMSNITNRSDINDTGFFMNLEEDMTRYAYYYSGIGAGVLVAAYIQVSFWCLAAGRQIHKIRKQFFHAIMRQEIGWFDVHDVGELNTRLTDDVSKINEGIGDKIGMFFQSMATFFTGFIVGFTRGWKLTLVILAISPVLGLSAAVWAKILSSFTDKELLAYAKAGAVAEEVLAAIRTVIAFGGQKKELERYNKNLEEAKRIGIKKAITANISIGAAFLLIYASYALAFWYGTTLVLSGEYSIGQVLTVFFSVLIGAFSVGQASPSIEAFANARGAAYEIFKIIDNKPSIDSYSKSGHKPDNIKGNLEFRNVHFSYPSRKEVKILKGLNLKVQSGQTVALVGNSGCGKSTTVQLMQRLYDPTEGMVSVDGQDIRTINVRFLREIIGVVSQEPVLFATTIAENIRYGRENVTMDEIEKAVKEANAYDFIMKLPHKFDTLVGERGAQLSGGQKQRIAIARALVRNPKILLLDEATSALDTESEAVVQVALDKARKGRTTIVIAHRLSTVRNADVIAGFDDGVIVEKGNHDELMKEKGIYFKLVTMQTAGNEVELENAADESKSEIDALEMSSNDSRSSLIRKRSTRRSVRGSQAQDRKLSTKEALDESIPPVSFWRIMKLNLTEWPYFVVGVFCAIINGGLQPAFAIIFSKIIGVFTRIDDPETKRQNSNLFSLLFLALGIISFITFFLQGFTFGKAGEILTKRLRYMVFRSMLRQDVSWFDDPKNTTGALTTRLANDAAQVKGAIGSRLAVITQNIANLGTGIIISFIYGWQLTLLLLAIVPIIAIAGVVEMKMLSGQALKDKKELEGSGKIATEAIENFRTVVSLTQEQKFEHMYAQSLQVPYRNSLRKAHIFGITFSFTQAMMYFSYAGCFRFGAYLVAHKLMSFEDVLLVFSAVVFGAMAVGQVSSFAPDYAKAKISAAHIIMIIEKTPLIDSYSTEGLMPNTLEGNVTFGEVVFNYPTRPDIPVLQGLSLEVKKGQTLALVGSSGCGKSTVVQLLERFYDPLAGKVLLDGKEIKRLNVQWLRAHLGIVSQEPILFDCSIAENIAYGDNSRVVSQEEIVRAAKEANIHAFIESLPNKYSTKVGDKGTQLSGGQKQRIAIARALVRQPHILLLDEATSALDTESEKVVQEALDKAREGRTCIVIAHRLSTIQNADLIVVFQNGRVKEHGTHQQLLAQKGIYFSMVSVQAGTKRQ

With `COc1cc(C(=O)OCCCCCCN(CCCOC(=O)c2cc(OC)c(OC)c(OC)c2)CCCOc2ccc3ccc(=O)oc3c2)cc(OC)c1OC`, the “inhibition (INH)” value in data set [1], in data set [4], in [7] and in [18] was “Active” each time. The Vmax came out at 3.6 µmol/min in [2]; 4.73 µmol/min in data set [3]; 2.43 µmol/min in data set [5]; 2.41 µmol/min in data set [6]; 3.21 µmol/min in data set [8]; 2.92 µmol/min in [9]. For the same compound, the Vmax was 4.27 µmol/min in data set [10]; 3.45 µmol/min in data set [11]; 4.14 µmol/min in data set [14]; 5.27 µmol/min in [15]; 3.28 µmol/min in [16]; 3.8 µmol/min in [17]. In addition, the Stability entry in [12] and in data set [13] was “Stable” throughout.
